# Assay outcomes as filed in PubChem BioAssay.
# MT stabilize HCS = microtubule stabilizers in HeLa cells, primary screen, imaging, high-content imaging | 0.83% of 200,000 active | HeLa tubulin immunostaining HCS, 24 h; share of cells brighter than vehicle mean+2SD | % tubulin-high responders, % at 10 µM | AID 2205, 2009;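 active = plate Z-score above 3 for both tubulin-high and condensed-nucleus cell shares, with cell loss under 80%, at 10 µM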;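 note: anti alpha tubulin signal scored within the nucleus-defined area of each cell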
# RAM inhibit = inhibitors of the yeast RAM network, primary screen, dse1pr::URA3 reporter, 5-FOA selection; S. cerevisiae dse1pr::URA3 reporter, 5-FOA growth OD615, 2 d; analog-sensitive cbk1-as2 kinase mutant strain; inhibition, % at 50 µM; 1.8% of 190,000 active;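 active = inhibition above a set limit, 3 SD over mean compound inhibition, cut at about 8.4% in these data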;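 note: 0% = DMSO-only wells with no growth and 100% = 10 µM 1-NA-PP1 full growth; inhibition rescues growth on 5-FOA so higher OD means more RAM inhibition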
# BB579 growth dn = growth inhibitors of yeast BB579 in restrictive medium, primary screen, yeast lifespan-shortening project, S. cerevisiae | OD615, 48 h | 0.51% of 140,000 active | AID 804, 2007 | inhibition, % at 10 µM;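 active = inhibition above a set limit, 3 SD over the mean compound inhibition, cut at about 44% in these data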
#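 Detection: OD615 turbidity measurement; Material: Saccharomyces cerevisiae DeaD strain BB579, replicative lifespan model yeast; Timing: 48 h exposure, 30 °C; Doses: single 10 µM dose; Medium: CSMM-D restrictive synthetic medium containing dextrose (glucose); Controls: amphotericin B at 10 µg/mL as positive control.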
# HMGR II inh = inhibitors of E. faecalis class II HMGR, primary screen, biochemical, Enterococcus faecalis; HMG-CoA reductase (Enterococcus faecalis, mvaE); purified E. faecalis HMGR, NADPH absorbance 340 nm kinetic; inhibition, % at 10 µM; 0.41% of 190,000 active;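 active = inhibition above a set limit, the median over all tested compounds plus 3 SD, cut at about 9.5% in these data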;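 note: enzyme runs in reverse so mevalonate oxidation gives rising NADPH absorbance; 0% = complete reaction with DMSO and 100% = background rate lacking mevalonate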
# Yeast life ext = compounds extending yeast replicative lifespan, primary screen, S. cerevisiae, OD615. S. cerevisiae growth with nicotinamide; deaD strain in restrictive glucose medium. inhibition of the nicotinamide effect, % at 10 µM. 0.68% of 130,000 active. AID 775, 2007;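 active = inhibition above a set limit, placed 3 SD over the median of all compounds, cut at about 26% in these data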;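 note: 0% = nicotinamide-treated wells and 100% = cells grown without nicotinamide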
#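 Assay system: engineered S. cerevisiae DeaD replicative-lifespan strain, galactose-grown log-phase cells; medium: restrictive CSMM-D dextrose medium; also added: nicotinamide, 1.5 mM, co-present with compound; schedule: 48 h compound exposure at 30 °C, humidified; detection: absorbance at 615 nm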
# b-catenin transl = modulators of beta-catenin nuclear translocation, primary screen, imaging, HeLa cells, immunofluorescence, high-content | nuclear translocation activity, % at 5 µM | 0.3% of 190,000 active;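 active = nuclear translocation activity above 50% at 5 µM, with a well cell count of 50 or more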;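 note: per-cell ratio of nuclear to cytoplasmic median beta-catenin stain intensity; plate controls were DMSO negative control for no effect and GSK-3 inhibitor IX positive control for full effect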
#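 System: Human HeLa cells, endogenous beta-catenin | Compound dosing: 5 µM primary, 0.02–20 µM confirmation | Timing: 24 h compound exposure at 37°C, 5% CO2 | Measured by: Fluorescence imaging of beta-catenin antibody stain plus DAPI | Read-out basis: % activation of per-cell nuclear versus cytoplasmic median beta-catenin signal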
# An asterisk follows results filed as active; nt = no result shown. Most compounds without a hit are left out; they make up all but 3.5% or so of the library.
SMILES,MT stabilize HCS,RAM inhibit,BB579 growth dn,HMGR II inh,Yeast life ext,b-catenin transl
Nc1ccc(CN2CCOCC2)cc1,2,3,nt,0,nt,0
Brc1ccc2c(c1)C(c1cccnc1)=NNC(c1cccs1)=N2,18*,1,-26,-5,1,18
Cc1[nH]c(=O)[nH]c(=O)c1S(=O)(=O)N1CCCC(C(=O)N2CCN(c3cccc(C(F)(F)F)c3)CC2)C1 (stereo not drawn),3,1,nt,-1,nt,-2
Cc1ccc(NC(=O)CCC(=O)OCC(=O)c2ccc(-c3ccccc3)cc2)cc1,2,2,15,0,-5,-3
CC/C(C)=N/Nc1cccc([N+](=O)[O-])c1,8,0,98*,-2,-9,1
CCn1c(Cc2ccccc2)nnc1SCC(=O)Nc1nc2ccccc2s1,4,8,-67,4,5,nt
O=C(Nc1ccc(N2CCCCC2)cc1)c1ccc2c(c1)OCCO2,2,2,-9,27*,-6,-5
O=c1[nH]ncc2c3ccccc3n(Cc3cccc(Cl)c3)c12,3,5,nt,16*,nt,-3
Cc1ccc(S(=O)(=O)N=Nc2c(O)[nH]c3ccccc23)cc1,3,-1,-13,-3,-2,-1
Cn1ncc([N+](=O)[O-])c1C(=O)Nc1ccc(-c2nc3ccccc3o2)cc1,3,4,nt,4,nt,-4
O=C(CCSc1nnc(-c2ccncc2)o1)Nc1ccc(Cl)cc1,3,1,86*,-2,-12,-5
CC(=O)N1CCN(c2ccc(OC[C@H]3CO[C@](Cn4ccnc4)(c4ccc(Cl)cc4Cl)O3)cc2)CC1,3,1,93*,3,-7,0
Cc1cc(/C=C2\C(=N)N3N=C(C(C)C)SC3=NC2=O)c(C)n1Cc1ccccc1,nt,nt,nt,nt,nt,-2
COc1ccc(CN2C(=O)c3c(c(C)n(C)c3C)C2C(=O)NC2CCC(C)CC2)cc1 (stereo not drawn),2,4,nt,-3,nt,-1
Oc1ccccc1CNc1ccc(OC(F)(F)F)cc1,1,0,nt,3,nt,-1
C=CCc1ccccc1OCCSc1nc2ccc([N+](=O)[O-])cc2s1,2,11*,-14,2,4,1
Cc1cccc(CC(=O)N2CCC(N3CCC(C(=O)N4CCOCC4)CC3)CC2)c1,3,0,nt,0,nt,0
